In data set [1] the test system is SK-N-SH. The data set can be described thus: Antiproliferative activity against human SK-N-SH cells assessed as cell viability at 180 kBa/ml after 24 hrs by trypan blue assay relative to control. The class given is functional. The method in brief: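 Cell survival was scored by trypan blue exclusion 24 h after exposing SK-N-SH cells to radioiodinated guanidine at varied extracellular concentrations. Values are average (n ≥ 3) ± SD.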

Data set [2] can be described thus: Stability in human serum assessed as intact compound level after 5 mins by HPLC analysis. The format is ADME, cell-free. To be noted: read-out: Stability. The gist of the method: (§1)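 Radioiodinated guanidines were incubated in mouse, human or pig serum and analyzed by radio-HPLC on a C18 column at 0.8 mL/min. The gradient was 0–95% CH3CN over 50 min, then 95% for 20 min. Intact compound was fitted to monoexponential degradation to give half-life. Values are average ± std err.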

A short description of data set [3]: Stability in human serum assessed as intact compound level after 60 mins by HPLC analysis. The class given is ADME, cell-free. The conditions noted are these: read-out: Stability. The method in brief: as §1
Data set [4] in a line: Stability in human SK-N-SH cells assessed as parent compound level after 24 hrs by HPLC analysis. The class given is ADME, cell-based. To be noted: read-out: Stability. The method in brief:
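The compound was incubated 24 h in cell culture medium without cells or with SK-N-SH cells. Intact compound and 125IUdR catabolite were quantified by radio-HPLC on a C18 column at 0.8 mL/min, with a 0–95% CH3CN gradient over 50 min and 95% for 20 min.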

The nature of data set [5]: Half life in mouse serum by HPLC analysis. The class given is ADME, cell-free. The method in brief: as §1
Data set [6] in a line: Half life in pig serum by HPLC analysis. The class given is ADME, cell-free, Sus scrofa. The method in brief: as §1
A short description of data set [7]: Half life in EMEM medium by HPLC analysis. The format is physicochemical.
Data set [8] can be described thus: Drug uptake in human BE(2)-C cells assessed as level of 125I-incorporation into DNA after 1 hr and followed by compound washout with non-radioactive medium/PBS and measured immediately by gamma counting method relative to control. The class given is ADME, cell-based. The gist of the method: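 BE(2)-C cells were treated with radioiodinated guanidine for 1 h, washed with nonradioactive medium and PBS. They were processed immediately or returned to the incubator for a further 23 h. 125I in the DNA fraction was gamma-counted. Values are average (n ≥ 3) ± SD.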

Data set [9] has as its target T1, Sodium-dependent noradrenaline transporter (Homo sapiens, UniProt P23975). Nature of the data set: Substrate activity at NET in human BE(2)-C cells assessed as inhibition of drug uptake by measuring MIBG IC50 incubated for 1 hr in presence of nonradioactive MIBG by gamma counting method. The format is cell-based.
Data set [10] concerns the target T1, Sodium-dependent noradrenaline transporter. The data set can be described thus: Substrate activity at NET in human SK-N-SH cells assessed as inhibition of drug uptake by measuring MIBG IC50 incubated for 1 hr in presence of nonradioactive MIBG at 4 degC by filtration based gamma counting method. The class given is cell-based. The method in brief: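 This was a cell-suspension competition assay. SK-N-SH cells in suspension were incubated with 125I-guanidine and graded nonradioactive MIBG, and uptake was read by filtration and γ-counting. Runs were done at 37 °C, or at 4 °C after cooling the cells on ice. The MIBG IC50 was estimated from the inhibition curves.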

Data set [11] shares this target. Nature of the data set: Substrate activity at NET in human BE(2)-C cells assessed as inhibition of drug uptake by measuring MIBG IC50 incubated for 1 hr in presence of nonradioactive MIBG at 37 degC by filtration based gamma counting method. The format is cell-based.
In data set [12] the test system is SK-N-SH. The data set can be described thus: Anticlonogenic activity against human SK-N-SH cells assessed as inhibition of reproductive integrity at 35 kBq/mL after 14 days by crystal violet staining based assay relative to control. Details: scale not given: the % may be the effect or the level left. The format is functional. The gist of the method:
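SK-N-SH cells exposed to 125I guanidine for 24 h, then harvested, replated at 500 live cells/flask and grown in nonradioactive medium for 14 days (up to 21 days at the highest levels). Colonies were stained with crystal violet and counted. Values are average (n ≥ 3) ± SD.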

Data set [13] can be described thus: Drug level in human SK-N-SH cells DNA at 40 +/- 0.5 kBq/mL after 1 hr and followed by compound washout with non-radioactive medium/PBS and measured immediately by gamma counting method relative to control. The format is ADME, cell-based. The gist of the method:
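SK-N-SH cells were exposed 1 h to 125I compound (≈39–40 kBq/mL), then washed with nonradioactive medium and PBS. Cells were processed immediately (1 h) or re-incubated in fresh medium for 23 h (24 h). Cytoplasmic, nuclear and DNA fractions were gamma-counted.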

Data set [14] deals with SK-N-SH. The data set can be described thus: Anticlonogenic activity against human SK-N-SH cells assessed as number of colonies at 40 +/- 0.5 kBq/mL kBq/mL after 24 hr by crystal violet staining based assay. The format is functional. The gist of the method:
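SK-N-SH cells exposed for 1 h to 125I-MIBG (39.3 ± 0.3 kBq/mL extracellular) or IDG (40 ± 0.5 kBq/mL). For the 1 h group, cells were washed with nonradioactive medium and PBS, harvested with trypsin and replated for the clonogenic assay. For the 24 h group, cells were washed, given fresh nonradioactive medium and incubated a further 23 h before plating. Colonies were counted.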

The nature of data set [15]: Drug level in tumor of NCR nu/nu mouse xenografted with human BE(2)-C cells at 0.33 +/- 0.05 MBq administered intratumorally after 24 hrs by gamma counting method. The format is ADME, tissue-based, Neoplasm. To be noted: in vivo, other. The method in brief: (§2)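 Athymic Ncr nu/nu female and male mice bearing subcutaneous BE(2)-C xenografts received intratumor injections of the 125I agent. Tissues, tumor and blood were collected at 24 h and counted for radioactivity, expressed as %ID/g. Tumor-to-blood ratios were derived.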
(In general: A xenograft is tissue or cells of one species grown in another, often human tumour cells in immunodeficient mice.)

Data set [16] is described as follows: Ratio of tumor to blood concentration in NCR nu/nu mouse xenografted with human BE(2)-C cells at 0.33 +/- 0.05 MBq administered intratumorally after 24 hrs by gamma counting method. The class given is ADME, tissue-based. To be noted: tumour, other. The method in brief:
as §2

Data set [17] in a line: Drug level in tumor of NCR nu/nu mouse xenografted with human BE(2)-C cells at 0.83 +/- 0.09 MBq administered intratumorally pretreated with 9 umol of BNPP after 24 hrs by gamma counting analysis. To be noted: in vivo, other. The format is ADME, tissue-based, Neoplasm. The gist of the method: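 BE(2)-C xenograft-bearing nude mice were pre-injected with the carboxylesterase inhibitor bis-para-nitrophenylphosphate (9 or 18 μmol). They then received intratumor IDG. Tumor %ID/g was determined at 24 h.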

For data set [18], the system named is BE(2)-C. The data set can be described thus: Antitumor activity against human BE(2)-C cells xenografted with NCR nu/nu mouse assessed as tumor volume at 8.4 +/- 0.3 mBq administered intratumorally after 1 day (reference value: 0.39 +/- 0.15 cm3). The class given is functional. The method in brief:
(§3)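 Athymic Ncr nu/nu female and male mice bearing subcutaneous BE(2)-C xenografts were randomized by lottery into untreated control and treatment groups. Treatment was a single intratumor injection of 8.4 ± 0.3 MBq/mouse. Tumor volumes were followed to day 7 (controls) or day 14. Doubling times were calculated from day 0 to 7 and day 0 to 14. Values are average ± std err.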

Data set [19] relates to BE(2)-C. The data set can be described thus: Antitumor activity against human BE(2)-C cells xenografted with NCR nu/nu mouse assessed as doubling time at 8.4 +/- 0.3 mBq administered intratumorally measured up to 14 days. The class given is functional. The method in brief: as §3
Data set [20] can be described thus: Partition coefficient, logP of compound. The format is physicochemical. The conditions noted are these: octanol/water.
The nature of data set [21]: Toxicity in NCR nu/nu mouse xenografted with human BE(2)-C cells assessed as effect on hemoglobin level at 8.41 +/- 0.32 mBq measured up to 166 hrs. The method in brief: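 Athymic Ncr nu/nu female and male mice bearing subcutaneous BE(2)-C xenografts were randomized by lottery to untreated control or a single intratumor injection of 125I-guanidine (8.4 ± 0.3 MBq/mouse). Blood hemoglobin was measured in both groups and compared with the normal adult mouse range. Treated mice were terminated 14 days after injection.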

Some results are limits rather than exact numbers.

T1 sequence (P23975 whole entry): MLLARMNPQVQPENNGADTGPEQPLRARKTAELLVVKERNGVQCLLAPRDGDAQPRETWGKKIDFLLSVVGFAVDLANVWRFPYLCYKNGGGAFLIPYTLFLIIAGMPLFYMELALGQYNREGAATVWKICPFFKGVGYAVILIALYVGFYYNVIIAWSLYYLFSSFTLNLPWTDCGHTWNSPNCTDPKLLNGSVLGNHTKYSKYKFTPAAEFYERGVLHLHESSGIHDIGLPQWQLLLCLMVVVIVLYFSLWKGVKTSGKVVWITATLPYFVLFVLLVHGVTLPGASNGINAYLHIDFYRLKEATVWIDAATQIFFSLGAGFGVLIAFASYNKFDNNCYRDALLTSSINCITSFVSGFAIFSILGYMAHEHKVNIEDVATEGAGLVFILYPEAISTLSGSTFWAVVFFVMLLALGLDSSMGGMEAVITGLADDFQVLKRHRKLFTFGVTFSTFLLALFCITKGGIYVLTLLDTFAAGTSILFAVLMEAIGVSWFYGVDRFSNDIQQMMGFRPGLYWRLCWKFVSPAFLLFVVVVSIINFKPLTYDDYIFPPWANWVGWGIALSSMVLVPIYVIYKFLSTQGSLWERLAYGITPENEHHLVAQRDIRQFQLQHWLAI

Regarding `N=C(N)NCCCCCC(=O)O[C@H]1C[C@H](n2cc([125I])c(=O)[nH]c2=O)O[C@@H]1CO`, the Activity with SK-N-SH [1] is 60%; in the data set on SK-N-SH [12], more than 90%; in the data set on SK-N-SH [14], 97; in the data set with BE(2)-C [18], 0.42 cm3; in data set [21], “Non-Toxic”. The remaining at 5 min in data set [2] turned out to be 93%. In [3], the remaining at 1 h amounted to 62.4%. Further, the remaining at 24 h in data set [4] is 33%. Further, the half-life (in general, how long it takes for the measured level to halve) is 3.54 min in data set [5], 3.59 h in [6] and 110 h in data set [7]. For the same molecule, the Drug uptake is 93% in data set [8], 70 to 80% in data set [13], 3.93 % ID/g in [15] and 1.63 % ID/g in data set [17]. The results for the 50% inhibitory concentration (IC50) in data set [9], in data set [10] and in [11] were 8.2 µM, 22 µM and 28.7 µM, respectively. In addition, in data set [16], the Ratio came to 161. Further, the Time in the data set on BE(2)-C [19] amounted to 5.3 days. Also, the logP – broadly, a log measure of how a compound divides between an organic and an aqueous phase – in data set [20] is -0.2.

These data come from ChEMBL document CHEMBL4402514, “Norepinephrine-Transporter-Targeted and DNA-Co-Targeted Theranostic Guanidines” (J Med Chem, 2020).
